Measurements: ChEMBL document CHEMBL1138288, “2-phenylimidazopyridines, a new series of Golgi compounds with potent antiviral activity” (J Med Chem, 2007)
Calls of active or inactive are those of the source. No cut-off for these calls is given here.

What was measured:
[1] = tested on: Vaccinia virus; experiment: Antiviral activity against Vaccinia virus-infected Vero cells; assay type: functional, organism-based, Orthopoxvirus vaccinia
[2] = tested on: Enterovirus; experiment: Antiviral activity against Rhinovirus-infected HeLa-H1 cells; assay type: functional, organism-based
[3] = tested on: San Angelo virus; experiment: Antiviral activity against San Angelo virus-infected Vero cells; assay type: functional, organism-based
[4] = tested on: Modoc virus; experiment: Antiviral activity against Modoc virus-infected HeLa-H1 cells; assay type: functional, organism-based
[5] = tested on: Simian virus 40; experiment: Antiviral activity against SV40-infected Vero cells; assay type: functional, organism-based; details: Betapolyomavirus macacae
In short: (§1)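 Cells were seeded at about 50 000/well and infected 24 h later at MOI 0.1 or less, with drug added alongside. Once infectivity was evident, cells were washed and stained with methylene blue/carbol fuchsin in methanol for 10 min at room temperature.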

[6] = tested on: Human alphaherpesvirus 2; experiment: Antiviral activity against HSV2-infected Vero cells; assay type: functional, organism-based
[7] = tested on: California encephalitis virus; experiment: Antiviral activity against California encephalitis virus-infected Vero cells; assay type: functional, cell-based
[8] = tested on: Murine hepatitis virus; experiment: Antiviral activity against mouse hepatitis virus-infected NCTC clone-1469 cells; assay type: functional, organism-based; in short: as §1
[9] = tested on: Vesicular stomatitis virus; experiment: Antiviral activity against VSV-infected Vero cells; assay type: functional, organism-based
[10] = Inhibition of IgE production in antigen-sensitized BALB/c mouse spleen cells; assay type: functional, tissue-based
[11] = Selectivity ratio, IC50 for vaccinia virus-infected Vero cells to IC50 for inhibition of IgE production in antigen-sensitized BALB/c mouse spleen cells; assay type: functional
[12] = Selectivity ratio, IC50 HSV2-infected Vero cells to IC50 for inhibition of IgE production in antigen-sensitized BALB/c mouse spleen cells; assay type: functional
[13] = tested on: Human alphaherpesvirus 2; experiment: Antiviral activity against HSV2 MS-infected IAF/HA-HO guinea pig assessed as suppression of vesicle formation at 2% applied topically four times a day for 3 days; assay type: functional, organism-based
In short: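 Six hairless guinea pigs were each inoculated at three back sites with HSV-2 MS strain. Sites received drug at 2% in vehicle, vehicle alone, or nothing, rotated between sites so each animal was its own control. Vehicle was 38% Gelucire 44/14, 38% PEG 400, 10% Tween 80 and 10% N-methylpyrrolidinone. Dosing was topical, four times daily at about 2.5 h intervals. Vesicle formation was assessed on day 4 after inoculation.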

[14] = California encephalitis virus, Vero

| SMILES | IC50 ([1]; Orthopoxvirus vaccinia, Vero) | IC50 ([2]; Enterovirus, HeLa H1) | IC50 ([3]; San Angelo virus, Vero) | IC50 [4] | IC50 [5] | IC50 ([6]; Human alphaherpesvirus 2, Vero) | IC50 [7, 14] | IC50 ([8]; Murine coronavirus) | IC50 [9] | IC50 ([10]; Mus musculus, BALB/c, Spleen) | IC50 ([1]; vero) | IC50 ([2]; hela-h1) | IC50 ([3]; vero) | IC50 ([6]; vero) | IC50 ([7]; vero) | Ratio IC50 [11] | IC50 [8] | IC50 [10] | Ratio IC50 [12] | Activity [13] |
| --- | --- | --- | --- | --- | --- | --- | --- | --- | --- | --- | --- | --- | --- | --- | --- | --- | --- | --- | --- | --- |
| O=C(Nc1ccc(-c2nc3cc(NC(=O)C45CC6CC(CC(C6)C4)C5)ncc3[nH]2)cc1)C12CC3CC(C1)C(O)C(C3)C2 (centres undefined) | 0.12 µM | 0.01 µM | 0.06 µM | 0.02 µM | > 2 µM | 0.06 µM | 0.2 µM | 0.02 µM | 1 µM | 0.001 µM |  |  |  |  |  |  |  |  |  |  |
| O=C(Nc1ccc(-c2nc3cc(NC(=O)C45CC6CC(C4)C(O)C(C6)C5)ncc3[nH]2)cc1)C12CC3CC(CC(C3)C1)C2 (centres undefined) | 0.4 µM | 0.02 µM | 0.06 µM | 0.02 µM | 1 µM | 0.09 µM | 0.06 µM | 0.2 µM | > 2 µM | 0.00015 µM |  |  |  |  |  |  |  |  |  |  |
| O=C(Nc1ccc(-c2nc3cc(C(=O)NC45CC6CC(CC(C6)C4)C5)ncc3[nH]2)cc1)c1ccc(Cl)cc1 | 0.04 µM | 0.4 µM | 0.02 µM | 0.02 µM | > 2 µM | 0.02 µM | 0.06 µM | 0.06 µM | > 2 µM | 0.003 µM |  |  |  |  |  |  |  |  |  |  |
| O=C(NC12CC3CC(CC(C3)C1)C2)c1cc2nc(-c3ccc(NC(=O)C45CC6CC(CC(C6)C4)C5)cc3)[nH]c2cn1 | 0.14 µM | 0.04 µM | 0.06 µM | 0.1 µM | > 2 µM | 0.03 µM | 0.06 µM | 0.02 µM | > 2 µM | 0.01 µM |  |  |  |  |  |  |  |  |  |  |
| O=C(Nc1ccccn1)c1ccc2[nH]c(-c3ccc(NC(=O)C45CC6CC(CC(C6)C4)C5)cc3)nc2c1 (stereo in doubt; 1d) |  |  |  |  |  |  |  |  |  |  | 0.3 µM | 0.2 µM | 0.2 µM | 0.3 µM | 0.2 µM | 25 | 0.03 µM | 0.012 µM | 25 |  |
| O=C(Nc1ccc(-c2nc3cc(NC(=O)C4CCCCC4)ncc3[nH]2)cc1)C1CCCCC1 | 0.06 µM | 0.06 µM | 0.02 µM | 0.006 µM | > 2 µM | 0.02 µM | 0.06 µM | 0.015 µM | > 2 µM | 0.0015 µM |  |  |  |  |  |  |  |  |  |  |
| O=C(NC12CC3CC(CC(C3)C1)C2)c1ccc2[nH]c(-c3ccc(NC(=O)C45CC6CC(CC(C6)C4)C5)cc3)nc2c1 | 0.6 µM | 0.02 µM | 0.02 µM | 0.06 µM | > 2 µM | 0.04 µM | 0.06 µM | 0.02 µM | > 2 µM | 0.005 µM |  |  |  |  |  |  |  |  |  |  |
| O=C(Nc1ccccn1)c1ccc2[nH]c(-c3ccc(NC(=O)C45CC6CC(CC(C6)C4)C5)cc3F)nc2c1 | 0.6 µM | 0.4 µM | 0.2 µM | 0.06 µM | > 2 µM | 0.15 µM | 0.2 µM | 0.06 µM | > 2 µM | 0.01 µM |  |  |  |  |  |  |  |  |  |  |
| O=C(Nc1ccccn1)c1cc2nc(-c3ccc(NC(=O)C45CC6CC(CC(C6)C4)C5)cc3)[nH]c2cn1 | 1.5 µM | 0.2 µM | 0.04 µM | 0.6 µM | > 2 µM | 0.6 µM | 0.04 µM | 0.05 µM | > 2 µM | 0.12 µM |  |  |  |  |  |  |  |  |  |  |
| O=C(Nc1ccccn1)c1ccc2[nH]c(-c3ccc(NC(=O)[C@]45CC6CC(C4)[C@@H](O)C(C6)C5)cc3)nc2c1 | 1.8 µM | 0.2 µM | 0.135 µM | 0.4 µM | > 2 µM | 1.5 µM | 0.06 µM | 0.1 µM | > 2 µM | 0.01 µM |  |  |  |  |  | 150 |  |  | 150 |  |
| O=C(Nc1ccc(-c2nc3cc(NC(=O)C4CCCCC4)ccc3[nH]2)cc1)C1CCCCC1 | 0.2 µM | 0.16 µM | 0.2 µM | 0.05 µM | 1 µM | 0.17 µM | 0.2 µM | 0.02 µM | 1 µM | 0.005 µM |  |  |  |  |  |  |  |  |  |  |
| CC(=O)OC1CCC(C(=O)Nc2ccc(-c3nc4cc(NC(=O)C5CCC(OC(C)=O)CC5)ccc4[nH]3)cc2)CC1 (centres undefined) | > 2 µM | > 2 µM | > 2 µM | > 0.6 µM | 1.5 µM | > 2 µM | > 2 µM | > 0.6 µM | 1 µM | 1 µM |  |  |  |  |  |  |  |  |  |  |
| O=C(Nc1ccc(-c2nc3cc(NC(=O)C45CC6CC(CC(C6)C4)C5)ccc3[nH]2)cc1)C12CC3CC(CC(C3)C1)C2 | 0.4 µM | 0.06 µM | 0.06 µM | 0.02 µM | 1.2 µM | 0.02 µM | 0.03 µM | 0.012 µM | > 2 µM | 0.001 µM |  |  |  |  |  |  |  |  |  |  |
| O=C(Nc1ccc(-c2nc3cc(C(=O)NC45CC6CC(C4)C(=O)C(C6)C5)ncc3[nH]2)cc1)c1ccc(Cl)cc1 | 0.04 µM | 0.02 µM | 0.135 µM | > 0.6 µM | > 2 µM | 0.04 µM | 0.2 µM | 0.1 µM | 1 µM | 0.00015 µM |  |  |  |  |  |  |  |  |  |  |
| O=C(Nc1ccccn1)c1ccc2[nH]c(-c3ccc(NC(=O)C45CC6CC(CC(C6)C4)C5)cc3)nc2c1 (stereo in doubt; 1h) |  |  |  | 0.06 µM | > 2 µM |  |  | 0.02 µM | > 2 µM |  | 0.04 µM | 0.02 µM | 0.02 µM | 0.03 µM | 0.06 µM |  |  | 0.004 µM |  |  |
| O=C(Nc1ccc(-c2nc3cc(NC(=O)C45CC6CC(CC(C6)C4)C5)ncc3[nH]2)cc1)C12CC3CC(CC(C3)C1)C2 | 0.01 µM | 0.01 µM | 0.006 µM | 0.02 µM | > 2 µM | 0.005 µM | 0.006 µM | 0.008 µM | > 2 µM | 0.001 µM |  |  |  |  |  |  |  |  |  | Active |
| O=C(Nc1cc2nc(-c3ccc(NC(=O)C45CC6CC(CC(C6)C4)C5)cc3)[nH]c2cn1)c1ccccn1 | 0.5 µM | 0.06 µM | 0.06 µM | 0.06 µM | > 2 µM | 0.075 µM | 0.06 µM | 0.06 µM | 1 µM | 0.01 µM |  |  |  |  |  |  |  |  |  |  |
| O=C1C2CC3CC1CC(C(=O)Nc1ccc(-c4nc5cc(NC(=O)C67CC8CC(C6)C(=O)C(C8)C7)ncc5[nH]4)cc1)(C3)C2 | > 2 µM | > 2 µM | 0.2 µM | > 0.6 µM | 1 µM | > 2 µM | 0.2 µM | > 0.6 µM | > 2 µM | 0.045 µM |  |  |  |  |  |  |  |  |  |  |
| CC(=O)OC1C2CC3CC1CC(C(=O)Nc1ccc(-c4nc5cc(C(=O)Nc6ccccn6)ccc5[nH]4)cc1)(C3)C2 (centres undefined) | 1.5 µM | 0.2 µM | 0.06 µM | 0.2 µM | > 2 µM | 1 µM | 0.13 µM | > 0.6 µM | > 2 µM | 0.01 µM |  |  |  |  |  | >100 |  |  | >100 |  |
| O=C(NC12CC3CC(C1)C(=O)C(C3)C2)c1cc2nc(-c3ccc(NC(=O)C45CC6CC(CC(O)(C6)C4)C5)cc3)[nH]c2cn1 | > 2 µM | 0.1 µM | 0.2 µM | > 0.6 µM | > 2 µM | > 2 µM | 0.2 µM | > 0.6 µM | > 2 µM | 0.14 µM |  |  |  |  |  |  |  |  |  |  |
| O=C1C2CC3CC1CC(C(=O)Nc1ccc(-c4nc5cc(NC(=O)C67CC8CC(CC(C8)C6)C7)ncc5[nH]4)cc1)(C3)C2 | 0.4 µM | > 2 µM | 0.2 µM | > 0.6 µM | > 2 µM | 0.25 µM | 0.2 µM | 0.2 µM | > 2 µM | 0.004 µM |  |  |  |  |  |  |  |  |  |  |
| O=C(Nc1ccc(-c2nc3cc(NC(=O)C4CCCCC4)ccc3[nH]2)cc1)c1ccc(Cl)c(Cl)c1 | 0.6 µM | 0.2 µM | 0.06 µM | 0.02 µM | > 2 µM | 0.06 µM | 0.2 µM | 0.02 µM | > 2 µM | 0.003 µM |  |  |  |  |  |  |  |  |  |  |
| O=C(Nc1ccc(-c2nc3cc(C(=O)NC45CC6CC(CC(C6)C4)C5)ccc3[nH]2)cc1)c1ccc(Cl)c(Cl)c1 | 0.02 µM | 0.02 µM | 0.006 µM | 0.006 µM | > 2 µM | 0.02 µM | 0.02 µM | 0.008 µM | > 2 µM | 0.001 µM |  |  |  |  |  |  |  |  |  |  |
